Data taken from ChEMBL document CHEMBL3856239, “Synthesis and Antiobesity Properties of 6-(4-Chlorophenyl)-3-(4-((3,3-difluoro-1-hydroxycyclobutyl)methoxy)-3-methoxyphenyl)thieno[3,2-d]pyrimidin-4(3H)-one (BMS-814580): A Highly Efficacious Melanin Concentrating Hormone Receptor 1 (MCHR1) Inhibitor” (J Med Chem, 2016).

Experiments:
[1] = Lipophilicity, log P of the compound at pH 7 by HPLC analysis; assay type: physicochemical; conditions: buffer
Method in brief: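 LogP determined by HPLC at pH 7.0.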

[2] = target: Melanin-concentrating hormone receptor 1 (Rattus norvegicus, UniProt P97639); assay: Binding affinity to rat MCHR1
Cytochrome P450 2C8 = target: T1, Cytochrome P450 2C8 (Homo sapiens, UniProt P10632); assay: Inhibition of CYP2C8 (unknown origin); assay type: ADME
T1 sequence (P10632 whole entry): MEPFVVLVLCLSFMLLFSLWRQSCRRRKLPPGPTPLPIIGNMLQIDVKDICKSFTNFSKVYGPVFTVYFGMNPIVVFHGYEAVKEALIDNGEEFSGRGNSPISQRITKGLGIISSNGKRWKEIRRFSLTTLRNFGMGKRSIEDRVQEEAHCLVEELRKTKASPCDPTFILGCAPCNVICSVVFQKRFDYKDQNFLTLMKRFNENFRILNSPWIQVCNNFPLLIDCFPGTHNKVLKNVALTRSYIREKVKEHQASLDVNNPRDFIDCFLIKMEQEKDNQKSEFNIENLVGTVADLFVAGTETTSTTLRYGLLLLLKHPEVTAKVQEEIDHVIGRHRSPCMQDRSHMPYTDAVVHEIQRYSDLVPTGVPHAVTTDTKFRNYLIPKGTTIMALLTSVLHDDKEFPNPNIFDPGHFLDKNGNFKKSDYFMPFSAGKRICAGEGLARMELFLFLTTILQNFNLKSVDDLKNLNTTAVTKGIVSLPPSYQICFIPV
Method in brief: (§1)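 CYP1A2, 2C8, 2C9, 2C19, 2D6 and 3A4 tested for inhibition, with 40 µM as the top tested limit.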

Cytochrome P450 2C19 = Cytochrome P450 2C19 (Homo sapiens, UniProt P33261); assay: Inhibition of CYP2C19 (unknown origin); assay type: ADME; method in brief: as §1
L-type calcium channel = L-type calcium channel (Homo sapiens, UniProt O60840+Q01668+Q13698+Q13936); assay: Inhibition of L-type calcium channel (unknown origin) at 10 uM
Method in brief: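 In vitro ion-channel inhibition measured at 10 µM against hERG, Na (4 Hz) and L-type Ca channels; read-out is percent inhibition.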

[3] = AUC in cynomolgus monkey at 1 mg/kg, iv; assay type: ADME, organism-based, Macaca fascicularis; conditions: in vivo
Method in brief: (§2)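 Rats, dogs and cynomolgus monkeys, n = 3: parent 1 mg/kg i.v. in PEG400:DMAC:water (70:5:25), or phosphate prodrug 10 mg/kg oral in Methocel:Tween80:water (0.5:0.1:99.4); plasma parent compound, Cmax, Tmax, AUC0-∞, half-life, clearance, Vss and bioavailability derived.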

[4] = Clearance in cynomolgus monkey at 1 mg/kg, iv; assay type: ADME, organism-based, Macaca fascicularis; conditions: in vivo; method in brief: as §2
[5] = Volume of distribution at steady state in cynomolgus monkey at 1 mg/kg, iv; assay type: ADME, organism-based, Macaca fascicularis; conditions: in vivo, read-out: Vdss
Method in brief: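 Full PK in rat, dog and cynomolgus monkey. Oral arm: phosphate prodrug at 10 mg/kg parent-equivalent in Methocel:Tween80:water (0.5:0.1:99.4). Intravenous arm: parent at 1 mg/kg in PEG400:DMAC:water (70:5:25). n = 3 per species; individual Tmax values reported for dog and monkey.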

Cytochrome P450 2C19, sequence (P33261 whole entry): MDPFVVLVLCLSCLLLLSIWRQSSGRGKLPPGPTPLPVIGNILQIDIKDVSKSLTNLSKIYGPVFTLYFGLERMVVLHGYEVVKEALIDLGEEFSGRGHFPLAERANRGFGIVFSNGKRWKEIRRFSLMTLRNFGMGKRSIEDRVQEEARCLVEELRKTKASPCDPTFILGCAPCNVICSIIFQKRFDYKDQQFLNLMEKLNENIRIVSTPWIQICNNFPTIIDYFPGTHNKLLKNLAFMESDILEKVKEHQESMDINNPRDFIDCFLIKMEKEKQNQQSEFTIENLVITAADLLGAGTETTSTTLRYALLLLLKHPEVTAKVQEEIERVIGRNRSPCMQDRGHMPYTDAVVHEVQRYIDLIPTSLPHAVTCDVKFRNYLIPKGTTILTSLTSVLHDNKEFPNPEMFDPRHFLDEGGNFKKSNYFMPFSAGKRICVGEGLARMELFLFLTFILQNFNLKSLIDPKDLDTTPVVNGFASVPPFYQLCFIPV
Melanin-concentrating hormone receptor 1, sequence (P97639 whole entry): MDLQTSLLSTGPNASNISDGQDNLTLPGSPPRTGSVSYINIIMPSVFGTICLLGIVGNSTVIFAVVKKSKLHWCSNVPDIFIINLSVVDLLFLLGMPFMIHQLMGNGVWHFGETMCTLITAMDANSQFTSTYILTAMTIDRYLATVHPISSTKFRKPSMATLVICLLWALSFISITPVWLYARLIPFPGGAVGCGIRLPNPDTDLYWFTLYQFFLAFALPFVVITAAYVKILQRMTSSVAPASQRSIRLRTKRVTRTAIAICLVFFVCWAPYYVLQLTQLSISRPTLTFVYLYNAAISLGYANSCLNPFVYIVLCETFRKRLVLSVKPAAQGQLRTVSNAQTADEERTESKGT

SMILES: COc1cc(-n2cnc3cc(-c4ccc(Cl)cc4)sc3c2=O)ccc1OCC1(O)CC(F)(F)C1
- logP [1]: 4.8
- Ki [2]: 11.5 nM
- INH (Cytochrome P450 2C8): > 40 µM
- INH (Cytochrome P450 2C19): > 40 µM
- inhibition at 10 µM (L-type calcium channel): 15%
- AUC [3]: 22.1 µM·h
- clearance [4]: 1.7 mL/min/kg
- Vd [5]: 5.4 L/kg
